The target of data set [1] is Aldo-keto reductase family 1 member B1 (Rattus norvegicus, UniProt P07943). The experiment in a line: Inhibition of Sprague-Dawley rat lens aldose reductase.
Data set [2] is described as follows: Inhibition of advanced glycation end-products formation after 14 days by spectrofluorimetry. It counts as physicochemical. In short, it runs like this:
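Glycation end-product formation measured by an established literature method. Fluorescent reaction products read spectrofluorometrically after a 14-day incubation. Aminoguanidine served as the positive control. Triplicate experiments, reported as mean ± SD. IC50 calculated from the dose–inhibition curve.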

Molecules are shown by their SMILES.

As a reminder, the IC50 is the midpoint of a concentration-inhibition curve. A low value points to greater potency in that assay. For the compound `O=C(/C=C/c1ccc(O)c(O)c1)O[C@H]1[C@H](O)C[C@](O)(C(=O)O)C[C@H]1OC(=O)/C=C/c1ccc(O)c(O)c1`, the IC50 was 2.3 µM in data set [1] and 6.4 µM in data set [2].

As for `C/C=C/C#CC#CCCCO[C@@H]1O[C@H](CO)[C@@H](O)[C@H](O)[C@H]1O`, the IC50 in data set [1] was more than 30 µM; in data set [2] it was more than 50 µM.

For `CC1=CC[C@@H](O)[C@]2(C)[C@@H](OC(=O)/C=C/c3ccc(O)cc3)C[C@@H](C(C)C)[C@@H](O[C@@H]3O[C@H](CO)[C@@H](O)[C@H](O)[C@H]3O)[C@@H]12`, the values for the half-inhibitory concentration (IC50) in data set [1] and in data set [2] were more than 30 µM and more than 50 µM, respectively.

Turning to `CC1=CC[C@H](O)[C@]2(C)[C@H]1[C@@H](O[C@@H]1O[C@H](CO)[C@@H](O)[C@H](O)[C@H]1O)[C@H](C(C)(C)O)C[C@H]2OC(=O)/C=C/c1ccc(O)cc1`, the IC50 is more than 30 µM in data set [1] and more than 50 µM in data set [2].

In the case of `C=C(CO[C@@H]1O[C@H](CO)[C@@H](O)[C@H](O)[C@H]1O)[C@H]1Oc2cc(C(C)=O)c(O)cc2[C@@H]1OC`, the half-inhibitory concentration (IC50) is more than 30 µM in data set [1] and more than 50 µM in data set [2].

In data set [2], `O=C(/C=C/c1ccc(O)c(O)c1)O[C@@H]1C[C@](O)(C(=O)O)C[C@@H](OC(=O)/C=C/c2ccc(O)c(O)c2)[C@H]1O` yielded an IC50 of 6.6 µM.

For the compound `CC[C@H](/C=C/[C@@H](C)[C@H]1CC[C@H]2C3=CC[C@H]4C[C@@H](O)CC[C@]4(C)[C@H]3CC[C@]12C)C(C)C`, the IC50 was more than 30 µM in data set [1] and more than 50 µM in data set [2].

For `CC(/C=C1\SC(=S)N(CC(=O)O)C1=O)=C\c1ccccc1`, the IC50 in data set [2] was more than 50 µM.

On to `COc1cc(-c2oc3cc(O)cc(O)c3c(=O)c2O[C@@H]2O[C@H](CO)[C@@H](O)[C@H](O)[C@H]2O)ccc1O` (stereo in doubt; 7), for which the results for the IC50 in data set [1] and in data set [2] were 9.3 µM and 44.4 µM, respectively.

Turning to `O=C(/C=C/c1ccc(O)c(O)c1)O[C@@H]1C[C@](O)(C(=O)O)C[C@@H](O)[C@H]1O` [CHLOROGENIC ACID], the results for the half-maximal inhibitory concentration (IC50) in data set [1] and in data set [2] were 0.95 µM and more than 50 µM, respectively.

For the compound `C=CCc1ccc(O[C@@H]2O[C@H](CO)[C@@H](O)[C@H](O)[C@H]2O)c(OC)c1` [CITRUSIN C], the IC50 in data set [1] is more than 30 µM; in data set [2], more than 50 µM.

Take `O=c1c(O[C@@H]2OC[C@H](O)[C@H](O)[C@H]2O)c(-c2ccc(O)c(O)c2)oc2cc(O)cc(O)c12` [GUAJAVERIN]: the IC50 in data set [1] came out at 0.32 µM; in data set [2], 9 µM.

In the case of `C/C=C/C#CC#C[C@H](O)CCO` [GYMNASTERKOREAYNE A], the figures for the IC50 in data set [1] and in data set [2] were more than 30 µM and more than 50 µM, respectively.

`C=CCCCCC/C=C/[C@H](O)C#CC#C[C@@H](O)[C@H](C)O` [GYMNASTERKOREAYNE E]: the results for the IC50 in data set [1] and in data set [2] were more than 30 µM and more than 50 µM, respectively.

Consider `O=c1c(O[C@@H]2O[C@H](CO)[C@@H](O)[C@H](O)[C@H]2O)c(-c2ccc(O)c(O)c2)oc2cc(O)cc(O)c12` [ISOQUERCETIN], for which the IC50 came to 4.4 µM in data set [1] and 9.2 µM in data set [2].

In the case of `COc1cc(-c2oc3cc(O)cc(O)c3c(=O)c2O[C@@H]2O[C@H](CO[C@@H]3O[C@@H](C)[C@H](O)[C@@H](O)[C@H]3O)[C@@H](O)[C@H](O)[C@H]2O)ccc1O` [NARCISSIN], the IC50 in data set [1] is 12.1 µM; in data set [2], more than 50 µM.

Consider `C[C@@H]1O[C@@H](OC[C@H]2O[C@@H](Oc3c(-c4ccc(O)cc4)oc4cc(O)cc(O)c4c3=O)[C@H](O)[C@@H](O)[C@@H]2O)[C@H](O)[C@H](O)[C@H]1O` [NICOTIFLOROSIDE], for which the results for the IC50 in data set [1] and in data set [2] were 11.3 µM and more than 50 µM, respectively.

Regarding `N=C(N)NN` [PIMAGEDINE], the IC50 in data set [1] was more than 30 µM; in data set [2], 966 µM.

In the case of `CC[C@H](CC[C@@H](C)[C@H]1CC[C@H]2[C@@H]3CC=C4C[C@@H](O[C@@H]5O[C@H](CO)[C@@H](O)[C@H](O)[C@H]5O)CC[C@]4(C)[C@H]3CC[C@]12C)C(C)C` [SITOGLUSIDE], the results for the IC50 in data set [1] and in data set [2] were more than 30 µM and more than 50 µM, respectively.
